Consider nine molecules from ChEMBL document CHEMBL5608238, “Discovery of Thiophene Derivatives as Potent, Orally Bioavailable, and Blood-Brain Barrier-Permeable Ebola Virus Entry Inhibitors” (J Med Chem, 2024).

Molecules are shown by their SMILES.

The test system of data set [1] is Ebolavirus. Briefly: Antiviral activity against EBOV Kikwit infected in HeLa cells. It is filed as functional, organism-based. To be noted: Orthoebolavirus.
A short description of data set [2]: Selectivity index, ratio of CC50 for african green monkey Vero E6 cells to EC50 for EBOV infected in Vero E6 cells. Particulars: read-out: Ratio CC50/EC50. In kind it is toxicity, cell-based.
Data set [3] can be described thus: Cytotoxicity against african green monkey Vero E6 cells. To be noted: chlorocebus sabaeus. It is filed as toxicity, cell-based, Vero C1008.
Data set [4] has as its system Ebolavirus. Briefly: Antiviral activity against EBOV infected in HeLa cells. To be noted: Orthoebolavirus. In kind it is functional, organism-based.
Data set [5] deals with Ebolavirus. Briefly: Antiviral activity against EBOV-GP pseudotyped virus infected in Vero E6 cells preincubated with cells for 1 hr followed by viral addition and measured after 24 hrs by Steady-Glo microplate luminometer analysis. It is filed as functional, organism-based. To be noted: Orthoebolavirus, Vero C1008. In outline: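 VeroE6 cells (2 × 10⁴/well) were treated with compound at 10 nM–10 μM for 1 h at 37 °C, then infected with 5000 TCID of EBOV Mayinga GP-pseudotyped rVSVΔG-luciferase. Luciferase was read by Steady-Glo after 24 h.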

A short description of data set [6]: Selectivity index, ratio of CC50 for african green monkey Vero E6 cells to EC50 for wild type Zaire EBOV Mayinga 1976 infected in Vero E6 cells. In kind it is toxicity, cell-based. Particulars: read-out: Ratio CC50/EC50.
The nature of data set [7]: Selectivity index, ratio of CC50 for african green monkey Vero E6 cells to EC50 for EBOV-GP pseudotyped virus infected in Vero E6 cells. It is filed as toxicity, cell-based. To be noted: read-out: Ratio CC50/EC50.
Data set [8] is described as follows: Toxicity in C57BL/6 mouse assessed as tolerability at 50 mg/kg, po measured after 4 days. In kind it is organism-based. Particulars: in vivo, 96 h, time 4 day. In outline: (§1)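 Male and female C57BL/6 mice (3/sex/group) got a single oral gavage dose of 50, 100 or 250 mg/kg at 10 mL/kg, in 7.5% NMP, 7.5% Solutol HS-15, 25% PEG-400 and 60% RO water. Controls received vehicle. Clinical signs, body weight, percent weight gain and feed consumption were followed for 4 days, then survivors underwent euthanasia and gross pathology.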

A short description of data set [9]: Drug concentration in BALB/c mouse brain at 50 mg/kg, po measured upto 24 hrs by LC-MS/MS analysis. It is filed as ADME, organism-based. Particulars: read-out: Ct. In outline:
(§2)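 Male BALB/c mice (8–12 weeks, 20–35 g) were given a single dose of test compound solution, either 10 mg/kg i.p. or 50 mg/kg p.o., at 10 mL/kg. Blood and then brain were taken from three mice per time point up to 24 h postdose. Plasma and brain levels were measured by LC–MS/MS, and parameters came from noncompartmental analysis.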

A short description of data set [10]: AUClast in BALB/c mouse brain at 50 mg/kg, po measured upto 24 hrs by LC-MS/MS analysis. In kind it is ADME, organism-based. To be noted: in vivo. In outline: as §2
Data set [11] is described as follows: AUClast in BALB/c mouse brain at 10 mg/kg, ip measured upto 24 hrs by LC-MS/MS analysis. In kind it is ADME, organism-based. To be noted: in vivo. In outline:
as §2

Data set [12] in a line: Drug concentration in BALB/c mouse plasma at 50 mg/kg, po measured upto 24 hrs by LC-MS/MS analysis. It is filed as ADME, organism-based. In outline: as §2
Data set [13] in a line: AUClast in BALB/c mouse plasma at 10 mg/kg, ip measured upto 24 hrs by LC-MS/MS analysis. It is filed as ADME, organism-based. Particulars: in vivo. In outline: as §2
Data set [14] can be described thus: Toxicity in C57BL/6 mouse assessed as mortality at 250 mg/kg, po measured after 4 days. It is filed as organism-based. Particulars: in vivo, 96 h, time 4 day. In outline:
as §1

A short description of data set [15]: Toxicity in C57BL/6 mouse assessed as decrease in feed consumption at 100 mg/kg, po measured after 4 days. It is filed as organism-based. Particulars: in vivo, 96 h, time 4 day. In outline:
as §1

A short description of data set [16]: Drug concentration in BALB/c mouse plasma at 10 mg/kg, ip measured upto 24 hrs by LC-MS/MS analysis. It is filed as ADME, organism-based. In outline: as §2
The nature of data set [17]: Toxicity in C57BL/6 mouse assessed as decrease in body weight gain at 100 mg/kg, po measured after 4 days. It is filed as organism-based. Particulars: in vivo, 96 h, time 4 day. In outline: as §1
Data set [18] in a line: AUClast in BALB/c mouse plasma at 50 mg/kg, po measured upto 24 hrs by LC-MS/MS analysis. In kind it is ADME, organism-based. Particulars: in vivo. In outline: as §2
Data set [19] can be described thus: Drug concentration in BALB/c mouse brain at 10 mg/kg, ip measured upto 24 hrs by LC-MS/MS analysis. It is filed as ADME, organism-based. Particulars: read-out: Ct. In outline: as §2
The nature of data set [20]: Cmax in BALB/c mouse brain at 50 mg/kg, po measured upto 24 hrs by LC-MS/MS analysis. It is filed as ADME, organism-based. To be noted: in vivo. In outline:
as §2

A short description of data set [21]: Tmax in BALB/c mouse brain at 50 mg/kg, po measured upto 24 hrs by LC-MS/MS analysis. In kind it is ADME, organism-based. To be noted: in vivo. In outline: as §2
Data set [22] in a line: Cmax in BALB/c mouse plasma at 50 mg/kg, po measured upto 24 hrs by LC-MS/MS analysis. In kind it is ADME, organism-based. To be noted: in vivo. In outline: as §2
Data set [23] can be described thus: Tmax in BALB/c mouse brain at 10 mg/kg, ip measured upto 24 hrs by LC-MS/MS analysis. In kind it is ADME, organism-based. Particulars: in vivo. In outline:
as §2

A short description of data set [24]: Tmax in BALB/c mouse plasma at 50 mg/kg, po measured upto 24 hrs by LC-MS/MS analysis. It is filed as ADME, organism-based. Particulars: in vivo. In outline:
as §2

Data set [25] in a line: Tmax in BALB/c mouse plasma at 10 mg/kg, ip measured upto 24 hrs by LC-MS/MS analysis. In kind it is ADME, organism-based. To be noted: in vivo. In outline: as §2
Data set [26] concerns Ebolavirus. Briefly: Antiviral activity against EBOV Zaire Kikwit infected in Huh-7 cells incubated for 48 to 72 hrs. It is filed as functional, organism-based. To be noted: Orthoebolavirus.
For data set [27], the system named is Ebolavirus. Briefly: Antiviral activity against eGFP-EBOV infected in Vero E6 cells incubated for 48 hrs by spectrofluorometer assay. Particulars: Orthoebolavirus, Vero C1008, 48 h. In kind it is functional, organism-based.

The EC50 is the midpoint of the concentration-response curve. The CC50 is the concentration that lowers cell viability or growth by half. What is called Cmax is the maximum level reached in the sampled fluid or tissue. The Tmax is the time at which the peak concentration occurs. One may read the IC50 as the concentration that inhibits the measured activity by half.

Molecule `Nc1ncnc2c([C@@H]3N[C@H](CO)[C@@H](O)[C@H]3O)c[nH]c12` returned an EC50 with Ebolavirus [1] of 11.8 µM.
For the molecule `NC(=O)c1nc(F)c[nH]c1=O`, the selectivity ratio in data set [2] stood at 14.9. This molecule came in with a CC50 in data set [3] greater than 1000 µM.
In the data set on Ebolavirus [4], `CCC(CC)COC(=O)[C@H](C)N[P@](=O)(OC[C@H]1O[C@@](C#N)(c2ccc3c(N)ncnn23)[C@H](O)[C@@H]1O)Oc1ccccc1` showed an EC50 of 0.14 µM.
On to `O=C(NCCc1ccccc1)c1ccc(-c2cccc(OC3CCNCC3)c2)s1`, for which, in the data set on Ebolavirus [5], it took 5.3 µM to reach a half-maximal effect (EC50).
For the molecule `O=C(Nc1ccccc1)c1ccc(-c2cccc(OC3CCNCC3)c2)s1`, the results for the selectivity ratio in data set [6] and in [7] were 113 and 4.7, respectively.
With `O=C(Nc1ccccc1)c1ccc(-c2ccc(OC3CCNCC3)cc2)s1`, the Activity result in [8] is on record as “Non-Toxic”; in data set [14], “Toxic”; in [15], “Toxic”; in data set [17], “Toxic”. For the same molecule, the concentration at 24 h is 14800 nM in data set [9], 2040 nM in [12], 2740 nM in data set [16] and 4430 nM in [19]. For the same molecule, the AUClast in data set [10] was determined as 97086.13 ng·h/mL; in [11] it was 25429.34 ng·h/mL; in [13] it was 2973.11 ng·h/mL; in [18] it was 8610.24 ng·h/mL.
Turning to `O=C(Nc1ccccc1)c1ccc(-c2ccccc2OC2CCNCC2)s1`, the Cmax in data set [20] was 316.7 ng/mL; in [22] it was 112.31 ng/mL. The concentration at 24 h was determined as 810 nM in [9], 290 nM in [12], 320 nM in data set [16] and 330 nM in [19]. The time of peak concentration (Tmax) in data set [21] was found to be 6 h; in [23] it was 2 h; in [24], 1 h; in [25], 0.25 h. For the same molecule, the AUClast turned out to be 3341.42 ng·h/mL in data set [10], 600.09 ng·h/mL in data set [11], 271.74 ng·h/mL in data set [13] and 541.78 ng·h/mL in [18].
In the data set on Ebolavirus [26], `CC(C)C(=O)OC[C@H]1O[C@@](C#N)(c2ccc3c(N)ncnn23)[C@H](O)[C@@H]1O` [OBELDESIVIR] came in with an EC50 of 4.16 µM.
Take `CN(C)CCOc1ccc(/C(=C(/CCCl)c2ccccc2)c2ccccc2)cc1` [TOREMIFENE]: half-maximal inhibition in the data set with Ebolavirus [27] (IC50) was put at 0.162 µM.
